The record followed here is ChEMBL document CHEMBL3244277, “Study of trans-cyclopropylbis (diketopiperazine) and chelating agents related to ICRF 159. Cytotoxicity, mutagenicity, and effects on scheduled and unscheduled DNA synthesis” (J Med Chem, 1977).

The subject of data set [1] is V79-4. Put plainly: Inhibition of scheduled DNA synthesis in chinese hamster V79-4 cells assessed as DNA synthesis at 10^-3 M measured at 10 hrs by [3H]thymidine uptake /autoradiography (reference value: 81.7 %). Format: functional, Cricetulus griseus. Also on record: scale not given: the % may be the effect or the level left.
Data set [2] concerns V79-4. Put plainly: Inhibition of scheduled DNA synthesis in chinese hamster V79-4 cells assessed as DNA synthesis at 10^-4 M measured at 10 hrs by [3H]thymidine uptake /autoradiography (reference value: 81.7 %). Format: functional, Cricetulus griseus. Also on record: scale not given: the % may be the effect or the level left.
Data set [3] relates to V79-4. Put plainly: Inhibition of scheduled DNA synthesis in chinese hamster V79-4 cells assessed as DNA synthesis at 10^-5 M measured at 10 hrs by [3H]thymidine uptake /autoradiography (reference value: 81.7 %). It is filed as functional, Cricetulus griseus. Also noted: scale not given: the % may be the effect or the level left.
Data set [4] can be described thus: Cytotoxicity against chinese hamster V79-4 cells assessed as survival using 5 x 10^5 cells per plate at 10^-3 M after 24 hrs. Format: cell-based, Cricetulus griseus. To be noted: read-out: Survival. Summed up: (§1)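 Chinese hamster V-79A cells were seeded in 100-mm dishes, allowed to attach for 2 h, then exposed for 24 h to drug diluted from PBS stocks into Eagle's MEM with 15% fetal calf serum. Cells were rinsed twice in Hank's salt solution and grown drug-free for 7 days at 37 °C in 5% CO2. Colonies were stained with hematoxylin/eosin and counted; each value is the mean of eight plates.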

Data set [5] can be described thus: Cytotoxicity against chinese hamster V79-4 cells assessed as survival using 5 x 10^5 cells per plate at 10^-4 M after 24 hrs. It is filed as cell-based, Cricetulus griseus. As to conditions: read-out: Survival. Summed up:
as §1

Data set [6] in a line: Cytotoxicity against chinese hamster V79-4 cells assessed as survival using 1 x 10^5 cells per plate at 10^-4 M after 24 hrs. Format: cell-based, Cricetulus griseus. To be noted: read-out: Survival. The essentials:
as §1

A short description of data set [7]: Cytotoxicity against chinese hamster V79-4 cells assessed as survival using 5 x 10^5 cells per plate at […] after 24 hrs. It is filed as cell-based, Cricetulus griseus. As to conditions: read-out: Survival.
Data set [8] in a line: Cytotoxicity against chinese hamster V79-4 cells assessed as survival using 1 x 10^5 cells per plate at […] after 24 hrs. It is filed as cell-based, Cricetulus griseus. To be noted: read-out: Survival.
For data set [9], the system named is V79-4. Put plainly: Induction of unscheduled DNA synthesis in chinese hamster V79-4 cells assessed as DNA synthesis at 10^-3 M measured at 8 hrs by [3H]thymidine uptake /autoradiography in presence of 2 x 10^-3 M hydroxyurea. To be noted: Cricetulus griseus, v79-4, 8 h, 1000 µM.
For data set [10], the system named is V79-4. Put plainly: Induction of unscheduled DNA synthesis in chinese hamster V79-4 cells assessed as DNA synthesis at 10^-3 to 10^-5 M measured at 8 hrs by [3H]thymidine uptake /autoradiography in presence of 2 x 10^-3 M hydroxyurea. To be noted: Cricetulus griseus, v79-4, 8 h.
The test system of data set [11] is V79-4. Put plainly: Induction of unscheduled DNA synthesis in chinese hamster V79-4 cells assessed as DNA synthesis at 10^-4 to 10^-5 M measured at 0 to 5 hrs by [3H]thymidine uptake /autoradiography in presence of 2 x 10^-3 M hydroxyurea. To be noted: Cricetulus griseus.
Data set [12] deals with V79-4. Put plainly: Mutagenicity in chinese hamster V79-4 cells assessed as mutation frequency measured per 5 x 10^5 cells per plate at 10^-4 M after 24 hrs relative to control. It is filed as toxicity, cell-based, Cricetulus griseus. As to conditions: v79-4, 24 h, 100 µM. The essentials:
(§2)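 V-79A cells plated at 5×10⁵ or 1×10⁵ per dish in MEM + 5% FCS and allowed 2 h to attach. Exposed 24 h at 37 °C to 10⁻³–10⁻⁵ M drug or none, washed in PBS, then grown 12 days in MEM + 10% FCS with 10⁻³ M ouabain. Resistant colonies were counted after hematoxylin/eosin staining, averaging 20 plates, and expressed per 5×10⁵ cells.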

Data set [13] has as its system V79-4. Put plainly: Mutagenicity in chinese hamster V79-4 cells assessed as mutation frequency measured per 1 x 10^5 cells per plate at 10^-4 M after 24 hrs relative to control. Format: toxicity, cell-based, Cricetulus griseus. As to conditions: v79-4, 24 h, 100 µM.
Data set [14] deals with V79-4. Put plainly: Mutagenicity in chinese hamster V79-4 cells assessed as mutation frequency measured per 5 x 10^5 cells per plate at 10^-5 M after 24 hrs relative to control. To be noted: v79-4, 24 h, 10 µM. Format: toxicity, cell-based, Cricetulus griseus. The essentials: as §2
The test system of data set [15] is V79-4. Put plainly: Inhibition of scheduled DNA synthesis in chinese hamster V79-4 cells assessed as DNA synthesis at 10^-3 M measured at 10 hrs by [3H]thymidine uptake /autoradiography (reference value: 83.3 %). Format: functional, Cricetulus griseus. Also on record: scale not given: the % may be the effect or the level left.
Data set [16] concerns V79-4. Put plainly: Inhibition of scheduled DNA synthesis in chinese hamster V79-4 cells assessed as DNA synthesis at 10^-4 M measured at 10 hrs by [3H]thymidine uptake /autoradiography (reference value: 83.3 %). It is filed as functional, Cricetulus griseus. Also on record: scale not given: the % may be the effect or the level left.
Data set [17] has as its system V79-4. Put plainly: Inhibition of scheduled DNA synthesis in chinese hamster V79-4 cells assessed as DNA synthesis at 10^-5 M measured at 10 hrs by [3H]thymidine uptake /autoradiography (reference value: 83.3 %). It is filed as functional, Cricetulus griseus. Also noted: scale not given: the % may be the effect or the level left.
Data set [18] can be described thus: Cytotoxicity against chinese hamster V79-4 cells assessed as survival using 1 x 10^5 cells per plate at 10^-3 M after 24 hrs. It is filed as cell-based, Cricetulus griseus. To be noted: read-out: Survival. The essentials:
as §1

Data set [19] has as its system V79-4. Put plainly: Inhibition of scheduled DNA synthesis in chinese hamster V79-4 cells assessed as DNA synthesis at 10^-3 M measured at 10 hrs by [3H]thymidine uptake /autoradiography (reference value: 85.2 %). Also on record: scale not given: the % may be the effect or the level left. It is filed as functional, Cricetulus griseus.
Data set [20] has as its system V79-4. Put plainly: Inhibition of scheduled DNA synthesis in chinese hamster V79-4 cells assessed as DNA synthesis at 10^-4 M measured at 10 hrs by [3H]thymidine uptake /autoradiography (reference value: 85.2 %). Format: functional, Cricetulus griseus. Also noted: scale not given: the % may be the effect or the level left.
In data set [21] the test system is V79-4. Put plainly: Inhibition of scheduled DNA synthesis in chinese hamster V79-4 cells assessed as DNA synthesis at 10^-5 M measured at 10 hrs by [3H]thymidine uptake /autoradiography (reference value: 85.2 %). Format: functional, Cricetulus griseus. Also noted: scale not given: the % may be the effect or the level left.
Data set [22] relates to V79-4. Put plainly: Induction of unscheduled DNA synthesis in chinese hamster V79-4 cells assessed as DNA synthesis at 10^-3 to 10^-5 M measured at 0 to 8 hrs by [3H]thymidine uptake /autoradiography in presence of 2 x 10^-3 M hydroxyurea. To be noted: Cricetulus griseus.

Turning to `CC(CN(CC(=O)O)CC(=O)O)N(CC(=O)O)CC(=O)O` (centres undefined), the Activity in [1] was 61.1%; in data set [2], 64.7%; in data set [3], 69.2%; in [9], “Toxic”; in data set [10], “Toxic”; in data set [11], “Non-toxic”. Besides, in data set [4], the viability at 24 h, 1000 µM came out at 1%. For the same compound, the viability at 24 h, 100 µM in [5] and in [6] was 85% in each case. In addition, the viability at 24 h, 10 µM in [7] and in [8] was 94% in each case.
For the compound `O=C1CN([C@H]2C[C@@H]2N2CC(=O)NC(=O)C2)CC(=O)N1` (relative stereo), the Activity entry is reported as “Non-toxic” in data set [12]; “Non-toxic” in data set [13]; “Non-toxic” in [14]; 76.3% in data set [15]; 78.3% in [16]; 82.2% in data set [17]. Also, the Activity result in data set [9] is on record as “Toxic”; in [11], “Non-toxic”. In addition, the viability at 24 h, 1000 µM in data set [4] and in data set [18] was 30% throughout. Besides, the viability at 24 h, 100 µM in [5] and in data set [6] was 50% throughout. Further, the viability at 24 h, 10 µM in data set [7] and in data set [8] was 70% each time.
On to `COC(=O)CN(CC(=O)OC)[C@@H]1C[C@H]1N(CC(=O)OC)CC(=O)OC` (relative stereo), for which the viability at 24 h, 1000 µM in data set [4] and in data set [18] was 0.02% throughout. For the same compound, the viability at 24 h, 100 µM in data set [5] and in [6] was 2% in each case. In addition, the viability at 24 h, 10 µM in data set [7] and in data set [8] was 90% in each case.
`O=C(O)CN(CC(=O)O)[C@@H]1C[C@H]1N(CC(=O)O)CC(=O)O` (relative stereo): the Activity is on record as 7.3% in data set [19], 75.5% in data set [20], 83.8% in [21] and “Toxic” in data set [22]. Moreover, the viability at 24 h, 1000 µM in [4] is 0.04%. Further, the viability at 24 h, 100 µM in data set [5] amounted to 0.6%. Also, the viability at 24 h, 10 µM in data set [7] and in data set [8] was 10% in each case.
